≈ marks a conversion by molar mass, not a printed value.
Key:
Cryptococcus neoformans = test: Antifungal activity against Cryptococcus neoformans cgmcc 2.3161 after 2 to 7 days by broth microdilution method; assay type: functional
Summary of the method: (§1)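 Broth microdilution in 96-well plates per NCCLS. Compounds and fluconazole reference dissolved in DMSO, serially diluted in growth medium, then inoculum suspension added, final concentrations 128 to 0.25 µg/mL (twofold series). Incubated at 32°C. MIC read visually after 2-7 d.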

Candida albicans [1] = test: Antifungal activity against Candida albicans cpcc 400616 after 2 to 7 days by broth microdilution method; assay type: functional; summary of the method: as §1
Aspergillus fumigatus = test: Antifungal activity against Aspergillus fumigatus cgmcc 3.7795 after 2 to 7 days by broth microdilution method; assay type: functional; summary of the method: as §1
Candida albicans [2] = test: Antifungal activity against fluconazole-resistant Candida albicans 103 after 2 to 7 days by broth microdilution method; assay type: functional
Summary of the method: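 Broth microdilution per NCCLS. Compounds dissolved in DMSO, serially diluted in growth medium, then inoculum suspension added to give final concentrations of 128 to 0.25 µg/mL (twofold steps). Plates incubated at 32°C. MIC read by visual observation after 2-7 d. Fluconazole served as reference drug.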

Candida albicans [3] = test: Antifungal activity against fluconazole-sensitive Candida albicans ATCC SC5314 after 2 to 7 days by broth microdilution method; assay type: functional; summary of the method: as §1
Candida tropicalis = test: Antifungal activity against Candida tropicalis cgmcc 2.3739 after 2 to 7 days by broth microdilution method; assay type: functional; summary of the method: as §1
HT-29 = test: Cytotoxicity against human HT-29 cells by MTT assay; assay type: cell-based
A549 = test: Cytotoxicity against human A549 cells by MTT assay; assay type: cell-based
HepG2 = test: Cytotoxicity against human HepG2 cells by MTT assay; assay type: cell-based
H9c2 = test: Cytotoxicity against rat H9c2 cells by MTT assay; assay type: cell-based

| Structure (SMILES) | MIC (Cryptococcus neoformans) | MIC (Candida albicans [1]) | MIC (Aspergillus fumigatus) | MIC (Candida albicans [2]) | MIC (Candida albicans [3]) | MIC (Candida tropicalis) | IC50 (HT-29) | IC50 (A549) | IC50 (HepG2) | IC50 (H9c2) |
| --- | --- | --- | --- | --- | --- | --- | --- | --- | --- | --- |
| O=C1CCSc2ccc(Cl)cc21 | 32 µg/mL (≈ 161 µM) | 16 µg/mL (≈ 80.5 µM) | > 128 µg/mL | 16 µg/mL (≈ 80.5 µM) | 4 µg/mL (≈ 20.1 µM) | 8 µg/mL (≈ 40.3 µM) |  |  |  |  |
| Fc1ccc2c(c1)C(Cl)=C(Cn1cncn1)CS2 | 64 µg/mL (≈ 227 µM) | 16 µg/mL (≈ 56.8 µM) | > 128 µg/mL | 32 µg/mL (≈ 114 µM) | 4 µg/mL (≈ 14.2 µM) | 8 µg/mL (≈ 28.4 µM) |  |  |  |  |
| CC(C)N(CC1=C(Cl)c2cc(Br)ccc2SC1)C(C)C | 0.25 µg/mL (≈ 0.667 µM) | 0.5 µg/mL (≈ 1.33 µM) | > 128 µg/mL | 0.5 µg/mL (≈ 1.33 µM) | 0.5 µg/mL (≈ 1.33 µM) | > 128 µg/mL | > 100 µg/mL | 36 µg/mL (≈ 96.2 µM) | > 100 µg/mL | > 100 µg/mL |
| ClC1=C(CN2CCCC2)CSc2ccc(Br)cc21 | 8 µg/mL (≈ 23.2 µM) | 16 µg/mL (≈ 46.4 µM) | > 128 µg/mL | 64 µg/mL (≈ 186 µM) | 8 µg/mL (≈ 23.2 µM) | 128 µg/mL (≈ 371 µM) |  |  |  |  |
| COc1cccc2c1C(=O)c1c(O)c3c(c(O)c1C2=O)C[C@@](O)(C(=O)CO)C[C@@H]3O[C@H]1C[C@H](N)[C@H](O)[C@H](C)O1 |  |  |  |  |  |  | 1.44 µg/mL (≈ 2.65 µM) | 1.77 µg/mL (≈ 3.26 µM) | 2.9 µg/mL (≈ 5.34 µM) | 0.29 µg/mL (≈ 0.534 µM) |
| CCN(CC)CC1=C(Cl)c2cc(Cl)ccc2SC1 | 1 µg/mL (≈ 3.31 µM) | 4 µg/mL (≈ 13.2 µM) | > 128 µg/mL | 8 µg/mL (≈ 26.5 µM) | 0.5 µg/mL (≈ 1.65 µM) | 2 µg/mL (≈ 6.62 µM) | > 100 µg/mL | > 100 µg/mL | > 100 µg/mL | > 100 µg/mL |
| ClC1=C(Cn2ccnc2)CSc2ccc(Cl)cc21 | 8 µg/mL (≈ 26.9 µM) | 32 µg/mL (≈ 108 µM) | 64 µg/mL (≈ 215 µM) | 64 µg/mL (≈ 215 µM) | 16 µg/mL (≈ 53.8 µM) | 64 µg/mL (≈ 215 µM) |  |  |  |  |
| CCN(CC)CC1=C(Cl)c2cc(Br)ccc2SC1 | 4 µg/mL (≈ 11.5 µM) | 16 µg/mL (≈ 46.1 µM) | > 128 µg/mL | 64 µg/mL (≈ 185 µM) | 8 µg/mL (≈ 23.1 µM) | 64 µg/mL (≈ 185 µM) |  |  |  |  |
| CN1CCN(CC2=C(Cl)c3cc(F)ccc3SC2)CC1 | 1 µg/mL (≈ 3.2 µM) | 16 µg/mL (≈ 51.1 µM) | > 128 µg/mL | 16 µg/mL (≈ 51.1 µM) | 16 µg/mL (≈ 51.1 µM) | 32 µg/mL (≈ 102 µM) |  |  |  |  |
| O=CC1=C(Cl)c2cc(Br)ccc2SC1 | 32 µg/mL (≈ 111 µM) | 32 µg/mL (≈ 111 µM) | > 128 µg/mL | 64 µg/mL (≈ 221 µM) | 16 µg/mL (≈ 55.3 µM) | 64 µg/mL (≈ 221 µM) | 28.8 µg/mL (≈ 99.4 µM) | > 100 µg/mL | 26.6 µg/mL (≈ 91.9 µM) | > 100 µg/mL |
| O=C1CCSc2ccc(F)cc21 | 64 µg/mL (≈ 351 µM) | 32 µg/mL (≈ 176 µM) | 64 µg/mL (≈ 351 µM) | 64 µg/mL (≈ 351 µM) | 8 µg/mL (≈ 43.9 µM) | 16 µg/mL (≈ 87.8 µM) |  |  |  |  |
| CN1CCN(CC2=C(Cl)c3cc(Br)ccc3SC2)CC1 | 8 µg/mL (≈ 21.4 µM) | 16 µg/mL (≈ 42.8 µM) | > 128 µg/mL | 64 µg/mL (≈ 171 µM) | 8 µg/mL (≈ 21.4 µM) | 16 µg/mL (≈ 42.8 µM) |  |  |  |  |
| CC(C)NCC1=C(Cl)c2cc(Cl)ccc2SC1 | 0.5 µg/mL (≈ 1.73 µM) | 32 µg/mL (≈ 111 µM) | 64 µg/mL (≈ 222 µM) | 32 µg/mL (≈ 111 µM) | 16 µg/mL (≈ 55.5 µM) | 32 µg/mL (≈ 111 µM) |  |  |  |  |
| Fc1ccc2c(c1)C(Cl)=C(CN1CCCCC1)CS2 | 2 µg/mL (≈ 6.72 µM) | 2 µg/mL (≈ 6.72 µM) | > 128 µg/mL | 16 µg/mL (≈ 53.7 µM) | 8 µg/mL (≈ 26.9 µM) | 16 µg/mL (≈ 53.7 µM) |  |  |  |  |
| O=CC1=C(Cl)c2cc(Cl)ccc2SC1 | 32 µg/mL (≈ 131 µM) | 64 µg/mL (≈ 261 µM) | > 128 µg/mL | 64 µg/mL (≈ 261 µM) | 32 µg/mL (≈ 131 µM) | 32 µg/mL (≈ 131 µM) | 18.4 µg/mL (≈ 75.2 µM) | > 100 µg/mL | 21.5 µg/mL (≈ 87.8 µM) | > 100 µg/mL |
| CC(C)N(CC1=C(Cl)c2cc(F)ccc2SC1)C(C)C | 4 µg/mL (≈ 12.7 µM) | 4 µg/mL (≈ 12.7 µM) | > 128 µg/mL | 64 µg/mL (≈ 204 µM) | 4 µg/mL (≈ 12.7 µM) | 2 µg/mL (≈ 6.37 µM) |  |  |  |  |
| ClC1=C(Cn2cncn2)CSc2ccc(Br)cc21 | 8 µg/mL (≈ 23.3 µM) | > 128 µg/mL | > 128 µg/mL | > 128 µg/mL | 64 µg/mL (≈ 187 µM) | > 128 µg/mL |  |  |  |  |
| Cc1ccc2c(c1)C(Cl)=C(CN1CCN(C)CC1)CS2 | 32 µg/mL (≈ 104 µM) | 32 µg/mL (≈ 104 µM) | > 128 µg/mL | 64 µg/mL (≈ 207 µM) | 8 µg/mL (≈ 25.9 µM) | 8 µg/mL (≈ 25.9 µM) |  |  |  |  |
